Reference: ChEMBL document CHEMBL3046857, “Novel inhibitors of the mitochondrial respiratory chain: oximes and pyrrolines isolated from Penicillium brevicompactum and synthetic analogues” (J Agric Food Chem, 2005)

Columns and labels:
[1] = molecular target: T1, NADH-ubiquinone oxidoreductase chain 1 (Bos taurus, UniProt P03887); test: Inhibition of Bos taurus (beef) heart NAD1 assessed as NADH-ubiquinone oxidoreductase activity
Outline: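 Complex I specific activity in NADH-activated beef heart submitochondrial particles (6 µg/mL; 50 mM potassium phosphate pH 7.4, 1 mM EDTA, 22 °C). Compound preincubated 5 min on ice. 75 µM NADH with 30 µM decylubiquinone as acceptor, plus 2 µM antimycin and 2 mM KCN to block downstream steps. NADH oxidation rate read at 340 nm; three assays; IC50.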

[2] = molecular target: T1, NADH-ubiquinone oxidoreductase chain 1; test: Inhibition of Bos taurus (beef) heart NAD1 assessed as NADH oxidase activity
Outline: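 Beef heart submitochondrial particles, diluted to 0.5 mg/mL in 250 mM sucrose/10 mM Tris-HCl pH 7.4 and pre-activated with 300 µM NADH; then diluted to 6 µg/mL in 50 mM potassium phosphate pH 7.4, 1 mM EDTA, 22 °C. Compounds (ethanol stocks) preincubated with particles 5 min on ice. Aerobic oxidation of 75 µM NADH followed at 340 nm; three experiments; IC50.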

T1 sequence (P03887 whole entry): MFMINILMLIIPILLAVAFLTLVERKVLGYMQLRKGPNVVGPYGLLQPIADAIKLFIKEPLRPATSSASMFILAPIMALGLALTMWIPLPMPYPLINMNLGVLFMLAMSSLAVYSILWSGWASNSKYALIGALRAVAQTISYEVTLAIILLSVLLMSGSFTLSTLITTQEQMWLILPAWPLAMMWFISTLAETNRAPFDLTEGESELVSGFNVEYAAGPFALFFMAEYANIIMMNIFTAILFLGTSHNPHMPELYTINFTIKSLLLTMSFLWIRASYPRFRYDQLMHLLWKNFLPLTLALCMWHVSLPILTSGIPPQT

| SMILES | IC50 [1] [µM] | IC50 ([2]; read-out: IC50) [µM] | IC50 [2] |
| --- | --- | --- | --- |
| CCCCCCCCC(=O)CC(=O)c1ccc[nH]1 | 14.3 | 8.6 |  |
| CCC(=O)C(C)C(=O)c1ccc[nH]1 (stereo not drawn) |  |  | Not Active |
| CCC(=O)CC(=O)c1ccc[nH]1 |  |  | Not Active |
| CCCCCCCC1=C(C)C(=O)N2CC/C(=N\O)C2O1 (stereo not drawn) | 1.52 | 0.27 |  |
| C/C=C/CCCCC1=C(C)C(=O)N2CC/C(=N\O)C2O1 (stereo not drawn) |  |  | Not Active |
| CCCCCCCC(=O)C(C)C(=O)N1C=CCC1 (stereo not drawn) |  | 4.55 |  |
| C/C=C/CCCCC(=O)C(C)C(=O)N1C=CCC1 (stereo not drawn) |  |  | Not Active |

Second part, the compound after the results:

| IC50 [1] [µM] | IC50 ([2]; read-out: IC50) [µM] | IC50 [2] | SMILES |
| --- | --- | --- | --- |
|  | 214 |  | CC(C(=O)c1ccccc1)C(=O)c1ccc[nH]1 (stereo not drawn) |
| 3.44 | 0.92 |  | CC1=C(C(C)c2cccc(Oc3ccccc3)c2)OC2/C(=N/O)CCN2C1=O (stereo not drawn) |
|  | 6.82 |  | CC(C(=O)N1C=CCC1)c1cccc(Oc2ccccc2)c1 (stereo not drawn) |
| 14.3 | 5.48 |  | CC1=C(C(C)c2cccc(Oc3ccccc3)c2)OC2C(O)CCN2C1=O (single isomer, unassigned; diastereomer 1) |
| 6.57 | 3.92 |  | CC(C(=O)C(C)c1cccc(Oc2ccccc2)c1)C(=O)N1C=CCC1 (single isomer, unassigned; diastereomer 1) |
|  | 41.5 |  | CC(C(=O)C(C)c1cccc(Oc2ccccc2)c1)C(=O)N1CC[C@H](O)C1 (single isomer, unassigned; diastereomer 1) |
| 11.9 | 3.13 |  | CC1=C(C(C)c2cccc(Oc3ccccc3)c2)OC2C(O)CCN2C1=O (single isomer, unassigned; diastereomer 2) |
| 16.4 | 4.4 |  | CC(C(=O)C(C)c1cccc(Oc2ccccc2)c1)C(=O)N1C=CCC1 (single isomer, unassigned; diastereomer 2) |
|  | 36.3 |  | CC(C(=O)C(C)c1cccc(Oc2ccccc2)c1)C(=O)N1CC[C@H](O)C1 (single isomer, unassigned; diastereomer 2) |
